Measurements taken from ChEMBL document CHEMBL1158800, “Antineoplastic agents. 545. Isolation and structure of turbostatins 1-4 from the Asian marine mollusk Turbo stenogyrus” (2005).
≈ marks a conversion by molar mass, not a printed value.

How the values were obtained:
Assay type in all cases: functional
P388 [1] = assay: In vivo antitumor activity against mouse P388 cells at 4 to 800 mg/ kg; settings: dose mg/ kg 4-800
NCI-H460 = assay: Growth inhibition of human NCI-H460 cells after 48 hrs by particle counting method; settings: NCI-H460, 48 h
MCF7 = assay: Growth inhibition of human MCF7 cells after 48 hrs by particle counting method; settings: MCF7, 48 h
KM-20L2 = assay: Growth inhibition of human KM20L2 cells after 48 hrs by particle counting method; settings: KM-20L2, 48 h
[2] = Growth inhibition of human MXPC3 cells after 48 hrs by particle counting method; settings: MXPC3, 48 h
P388 [3] = assay: Growth inhibition of mouse P388 cells after 48 hrs by particle counting method; settings: P388, 48 h
Outline: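 Murine P388 lymphocytic leukemia cells in 10% horse serum/Fisher medium, preincubated 24 hrs. Serial dilutions of the compounds were added and cells grown 48 hrs. Cell numbers were counted with a Z1 Coulter particle counter, and the ED50 for growth inhibition was calculated.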

DU-145 = assay: Growth inhibition of human DU145 cells after 48 hrs by particle counting method; settings: DU-145, 48 h
SF-268 = assay: Growth inhibition of human SF268 cells after 48 hrs by particle counting method; settings: SF-268, 48 h

Compound	T/C (P388 [1])	GI50 (NCI-H460) [mg/L]	GI50 (MCF7) [mg/L]	GI50 (KM-20L2) [mg/L]	GI50 [2] [mg/L]	GI50 (P388 [3]) [mg/L]	GI50 (DU-145) [mg/L]	GI50 (SF-268) [mg/L]
NCCS(=O)(=O)O [TAURINE]	123							
CCCCCCCCCCC/C=C/[C@@H](O)[C@H](CO[C@@H]1O[C@H](CO)[C@@H](O)[C@H](O)[C@H]1O)NC(=O)CCCCCCCCCCCCCCC [TURBOSTATIN 1]		0.34 (≈ 0.506 µM)	0.44 (≈ 0.655 µM)	0.35 (≈ 0.521 µM)	0.71 (≈ 1.06 µM)	0.27 (≈ 0.402 µM)	1.6 (≈ 2.38 µM)	0.98 (≈ 1.46 µM)
CCCCCCCCCCC/C=C/[C@@H](O)[C@H](CO[C@@H]1O[C@H](CO)[C@@H](O)[C@H](O)[C@H]1O)NC(=O)CCCCCCCCCCCCCCCCC [TURBOSTATIN 2]		0.53 (≈ 0.757 µM)	0.39 (≈ 0.557 µM)	0.35 (≈ 0.5 µM)	1 (≈ 1.43 µM)	0.15 (≈ 0.214 µM)	1.7 (≈ 2.43 µM)	1.9 (≈ 2.71 µM)
CCCCCCCCCCC/C=C/[C@@H](O)[C@H](CO[C@@H]1O[C@H](CO)[C@H](O)[C@H](O)[C@H]1O)NC(=O)CCCCCCCCCCCCCCC [TURBOSTATIN 3]		0.55 (≈ 0.818 µM)	0.48 (≈ 0.714 µM)	0.48 (≈ 0.714 µM)	1.6 (≈ 2.38 µM)	0.25 (≈ 0.372 µM)	2.6 (≈ 3.87 µM)	1.9 (≈ 2.83 µM)
CCCCCCCCCCC/C=C/[C@@H](O)[C@H](CO[C@@H]1O[C@H](CO)[C@H](O)[C@H](O)[C@H]1O)NC(=O)CCCCCCCCCCCCCCCCC [TURBOSTATIN 4]		0.49 (≈ 0.7 µM)	0.44 (≈ 0.629 µM)	0.41 (≈ 0.586 µM)	0.93 (≈ 1.33 µM)	0.29 (≈ 0.414 µM)	2.6 (≈ 3.71 µM)	1.5 (≈ 2.14 µM)
